From PubChem
Kir21 inh = inhibitors of mouse Kir2.1 inward-rectifier potassium channel; Inward rectifier potassium channel 2 (Mus musculus), P35561; HEK293-Kir2.1, FluxOR thallium flux fluorescence; stronger effect = lower value; B-score at 10 µM; hit rate 0.85% among 310,000;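 active = fluorescence ratio B-score at or below minus 3 SD of library scores, with starting-brightness B-score within 2 SD, cut at about -4.2 in these data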;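 note: channel flux triggered by added potassium and thallium sulfate stimulus; B-score of peak minus minimum fluorescence over baseline after thallium stimulus; more negative B-score means stronger Kir2.1 block with less thallium influx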
KCNQ1 act = potentiators or activators of KCNQ1 channel, primary screen, cell-based, thallium flux, high-throughput; Potassium voltage-gated channel subfamily KQT member 1 (Homo sapiens), P51787; CHO-K1 KCNQ1, thallium flux FluxOR fluorescence; stronger effect = higher value; B-score at 10 µM; hit rate 0.35% among 310,000; AID 2648, 2010;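 active = fluorescence ratio B-score, a plate-corrected score, at least three library SD, with initial intensity B-score within 5 SD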
Target sequence (P51787 whole entry, looked up): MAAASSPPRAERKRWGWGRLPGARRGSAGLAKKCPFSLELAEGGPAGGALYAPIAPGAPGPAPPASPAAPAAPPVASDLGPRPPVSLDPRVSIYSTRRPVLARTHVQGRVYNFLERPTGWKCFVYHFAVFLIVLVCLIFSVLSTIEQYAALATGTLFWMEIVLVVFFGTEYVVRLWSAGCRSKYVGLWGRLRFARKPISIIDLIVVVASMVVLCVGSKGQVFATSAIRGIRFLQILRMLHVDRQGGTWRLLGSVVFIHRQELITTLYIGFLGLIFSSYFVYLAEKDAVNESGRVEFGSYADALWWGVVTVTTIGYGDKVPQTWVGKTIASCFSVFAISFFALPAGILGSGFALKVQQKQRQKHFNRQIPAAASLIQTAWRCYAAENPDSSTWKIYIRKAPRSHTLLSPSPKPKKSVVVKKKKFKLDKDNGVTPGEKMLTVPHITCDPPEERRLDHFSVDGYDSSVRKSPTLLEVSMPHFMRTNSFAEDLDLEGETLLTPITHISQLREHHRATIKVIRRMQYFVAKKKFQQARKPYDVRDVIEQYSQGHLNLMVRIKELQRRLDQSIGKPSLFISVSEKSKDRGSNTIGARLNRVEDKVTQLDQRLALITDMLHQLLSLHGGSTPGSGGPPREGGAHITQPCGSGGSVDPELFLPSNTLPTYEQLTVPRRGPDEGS
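Assay system: stable KCNQ1 CHO-K1 line; medium: assay buffer, equal DMSO in all wells; timing: 90 min dye loading and 20 min compound exposure, both at room temperature; technique: kinetic FluxOR thallium fluorescence, 10-s 1-Hz baseline, 110-s post-stimulus read; read-out basis: B score of baseline-normalized fluorescence ratio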
KCNQ1 inh = inhibitors of human KCNQ1 channel, primary screen, cell-based, thallium flux, high-throughput; CHO-K1 KCNQ1, FluxOR thallium flux fluorescence; stronger effect = higher value; Potassium voltage-gated channel subfamily KQT member 1 (Homo sapiens), P51787; B-score at 10 µM; hit rate 1.3% among 310,000; AID 2642, 2010;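 active = compounds whose thallium flux B-score, printed positive for inhibition, exceeds three library SD while starting fluorescence stays within three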;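 note: channel opened by potassium depolarization with thallium stimulus after 20 min compound exposure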
hERG protect = hERG rescue from dofetilide block, primary screen, cell-based, CHO-hERG, FluxOR thallium flux, dofetilide IC70. Voltage-gated inwardly rectifying potassium channel KCNH2 (Homo sapiens), Q12809. dofetilide IC70 present. activation (rescue from dofetilide block), less the hit threshold, % at 10 µM. hit rate 0.51% among 310,000. AID 1511, 2009;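 active = activation above the mean of controls blocked by dofetilide plus 5 SD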;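 note: thallium influx through hERG after potassium depolarization seen as dye fluorescence rise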
KCNK9 inh = KCNK9 potassium channel inhibitors, primary screen, HEK293 cells, thallium flux. Potassium channel subfamily K member 9 (Homo sapiens), Q9NPC2. FluxOR thallium flux fluorescence; stronger effect = lower value. hit rate 1.2% among 310,000. B-score at 10 µM;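 active = ratio B-score over 3 SD below the library mean, with starting fluorescence within 5 SD of its mean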;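 note: negative B-score means less thallium flux so channel inhibition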
KCNK3 inh = human KCNK3 channel inhibitors, primary screen, CHO cells, FluxOR thallium flux, B-score | B-score at 10 µM | FluxOR fluorescence; stronger effect = lower value | hit rate 0.84% among 340,000 | Potassium channel subfamily K member 3 (Homo sapiens), O14649;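 active = B-score under library mean minus 4 SD, starting fluorescence ratio at most library mean plus 5 SD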;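 note: more negative B-score means stronger inhibition of thallium flux through KCNK3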
KCNK9 block conf = KCNK9 potassium channel inhibitors, confirmation, HEK293 cells, thallium flux, duplicate; shares compounds with KCNK9 inh; FluxOR thallium flux fluorescence; inhibition, % at 10 µM; hit rate 43% among 4,900;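 active = thallium signal inhibited by more than 5 SD of the compound-free buffer control wells, on both duplicate plates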
Kir21 sel = mouse Kir2.1 channel inhibition, confirmation, selectivity assay for KCNK9 modulator project, cell-based, HEK293, thallium flux; shares compounds with KCNK9 inh; Kir2.1 cells, FluxOR thallium flux fluorescence; inhibition, % at 10 µM; hit rate 4% among 4,900; AID 492993, 2010;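 active = thallium signal drop more than 5 SD beyond the mean of the no-compound control wells, seen in both duplicate plates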;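 note: signal is fluorescence rise after thallium addition divided by baseline fluorescence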
HEK293 Tl ctr = thallium flux in non-induced HEK293 cells, confirmation, counter-screen for KCNK9 inhibitor project, cell-based, second counter screen, non-induced KCNK9-HEK293. shares compounds with KCNK9 inh. FluxOR thallium flux. inhibition, % at 10 µM. hit rate 40% among 4,900;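 active = thallium signal drop beyond 5 SD of the untreated control mean, on both duplicate plates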
Large screens that a line does not name were inactive (follow-up assays come after a bar, where shown). Compounds with a hit are over-represented: about 3.8% of the library has one in this group of screens.

OC(CSc1c(Cl)cccc1Cl)CN1CCN(c2ccccc2F)CC1 (configuration not stated)	none | KCNK9 block conf inactive | Kir21 sel inactive | HEK293 Tl ctr inactive
C(=C\c1ccccc1)/C=N/N1CCN(Cc2ccccc2)CC1	none
COc1ccccc1CN1CCN(S(=O)(=O)c2ccccc2)CC1	none | KCNK9 block conf inactive | Kir21 sel inactive | HEK293 Tl ctr inactive
Cc1ccc(C(=O)COC(=O)CSc2cccc3cccnc23)c(C)c1	none | KCNK9 block conf inactive | Kir21 sel inactive | HEK293 Tl ctr inactive
COc1ccc(C2CC(c3ccccc3)=NN2C(=O)COC(=O)C2CC2)cc1 (configuration not stated)	none
CCOC(=O)C1CCN(C(=O)CCCn2nc(CC)n3c(cc4occc43)c2=O)CC1	none
COC(=O)C(Cc1ccc(OC(=O)c2ccc(C)cc2)cc1)N1Cc2ccccc2C1=O (configuration not stated)	none | KCNK9 block conf inactive | Kir21 sel inactive | HEK293 Tl ctr inactive
COc1ccccc1/C=C/C=N/N1CCN(Cc2ccc(Cl)cc2)CC1	none | KCNK9 block conf inactive | Kir21 sel inactive | HEK293 Tl ctr inactive
CCc1cc(C(=O)N2CCCC(C(=O)c3ccc(Cl)cc3)C2)no1 (configuration not stated)	none | KCNK9 block conf inactive | Kir21 sel inactive | HEK293 Tl ctr inactive
O=C(NCc1ccco1)N1c2ccccc2Sc2ccccc21	none | KCNK9 block conf inactive | Kir21 sel inactive | HEK293 Tl ctr inactive
Cc1ccc2nc(-c3ccccc3)c(CN3CCSCC3)n2c1	none
O=C(COC(=O)c1c2c(nc3ccccc13)CCCCC2)c1ccc(Cl)s1	KCNK9 inh -13 | KCNK9 block conf 46% | Kir21 sel inactive | HEK293 Tl ctr inactive
CN(C)c1cccc(C(=O)OCC(=O)N2CCc3ccccc3C2)c1	none | KCNK9 block conf inactive | Kir21 sel inactive | HEK293 Tl ctr inactive
Cc1csc(NC(=O)CSc2nncc(=O)n2N)n1	none
O=C(Nc1ccccc1-c1nnc(SCc2ccccc2Cl)o1)c1ccccc1	none | KCNK9 block conf inactive | Kir21 sel inactive | HEK293 Tl ctr inactive
O=C(/C=C/c1cccc([N+](=O)[O-])c1)NCCSc1ccccc1	none
NS(=O)(=O)c1cccc(NC(=O)CSc2nc3nc(-c4cccs4)cc(C(F)(F)F)c3c(=O)[nH]2)c1	none
CC(c1cccs1)N(C(=O)Nc1ccccc1)C1CCCCC1 (configuration not stated)	none | KCNK9 block conf inactive | Kir21 sel inactive | HEK293 Tl ctr inactive
COc1cc(CNCCCN2CCOCC2)ccc1OCC(=O)NC(C)(C)C	none
COc1ccc(C2=NN(C(=O)c3ccccc3)C(c3cccc([N+](=O)[O-])c3)C2)cc1 (configuration not stated)	KCNK9 inh -18.3 | KCNK9 block conf 53.5% | Kir21 sel inactive | HEK293 Tl ctr 27.5%
O=C(O)c1ccccc1N/N=C/c1cc(Br)cc(Br)c1O	KCNQ1 inh 6 | KCNK9 block conf inactive | Kir21 sel inactive | HEK293 Tl ctr inactive
Cc1c(CCOC(=O)C23CC4(C)CC(C)(CC(C)(C4)C2)C3)sc[n+]1CC(=O)c1ccccc1	none
COC(=O)c1cc(=O)n(CCc2ccccc2)c(=Nc2ccc(F)cc2)s1	KCNQ1 inh 8, KCNK9 inh -10 | KCNK9 block conf 35% | Kir21 sel inactive | HEK293 Tl ctr 34%
CC(C)NC(=O)c1onc(CSc2ccc(Cl)cc2)c1C(=O)NC(C)C	none | KCNK9 block conf inactive | Kir21 sel inactive | HEK293 Tl ctr inactive
O=C(Nc1ccccc1-c1ccccc1)C(=O)Nc1ccccc1-c1ccccc1	none (no result: KCNK3 inh)
O=[N+]([O-])c1ccc(N/N=C/c2ccc(OCc3cccc4ccccc34)cc2)nc1	KCNK9 inh -9.3 | KCNK9 block conf 41.5% | Kir21 sel inactive | HEK293 Tl ctr inactive
COc1ccc(NC(=O)COC(=O)Cn2cnc3ccccc32)cc1	none (no result: Kir21 inh, KCNQ1 act, KCNQ1 inh, hERG protect, KCNK9 inh)
CCc1nnc(SCC(=O)NC2CCCC2)nc1CC	none
Cn1cc(/C=N/n2cnc3scc(-c4ccccc4)c3c2=O)c2ccccc21	none | KCNK9 block conf inactive | Kir21 sel inactive | HEK293 Tl ctr inactive
C#Cc1cccc(C(=O)N2CCCC(C(=O)c3ccc(OC)cc3C)C2)c1 (configuration not stated)	Kir21 inh -4.3 | KCNK9 block conf inactive | Kir21 sel inactive | HEK293 Tl ctr inactive
COc1ccc(NC(=O)COc2cccc(C(F)(F)F)c2)cn1	none
CCNC(=S)N/N=C/c1ccc(F)cc1	none (no result: KCNK3 inh)
COc1ccccc1C(c1nnnn1C(C)(C)C)N1CCCCCC1 (configuration not stated)	KCNK9 inh -8.94 | KCNK9 block conf 30.5% | Kir21 sel inactive | HEK293 Tl ctr 28.5%
COc1ccccc1/C=C/C=N\N1CCN(Cc2ccccc2Cl)CC1	none | KCNK9 block conf inactive | Kir21 sel inactive | HEK293 Tl ctr inactive
COc1cc(NCc2ccccc2O)c2ncccc2c1	none
O=C(Cn1cnc([N+](=O)[O-])n1)c1ccccc1	none
CCOC(=O)c1c(NC(=O)C(=O)N/N=C/c2ccc(O)c(OC)c2)sc2c1CCCCC2	KCNK9 inh -8.5 | KCNK9 block conf 56% | Kir21 sel inactive | HEK293 Tl ctr 30%
COc1ccc(OC)c(S(=O)(=O)N2CCN(c3c(C)cccc3C)CC2)c1	KCNK9 inh -11 | KCNK9 block conf 52% | Kir21 sel inactive | HEK293 Tl ctr 34%
CCN(CC)c1nc(C#N)nc(N(CC)CC)n1	none | KCNK9 block conf inactive | Kir21 sel inactive | HEK293 Tl ctr inactive
O=[N+]([O-])c1cccc(-c2ccc(C(=S)N3CCN(c4ccccc4)CC3)o2)c1	KCNK9 inh -8.3 | KCNK9 block conf 33% | Kir21 sel inactive | HEK293 Tl ctr 42%
COc1ccccc1NC(=O)C(=O)NCc1ccncc1	none
CCOC(=O)C1=C(N)Oc2ccc3ccccc3c2C1c1cccnc1 (configuration not stated)	none
Cc1ccc(NC(=S)NNC(=O)c2cccc([N+](=O)[O-])c2)cc1Cl	KCNQ1 inh 8 | KCNK9 block conf inactive | Kir21 sel inactive | HEK293 Tl ctr inactive
